Bounds are passed on as bounds.

In series [1] the test system is Mus musculus. The experiment in a line: Anticonvulsant activity in ip dosed C57B/6 mouse assessed as protection against maximal electroshock-induced seizure after 30 mins. In kind it is functional. The following applies: C57B/6, ip, 0.5 h.
Series [2] has as its system Mus musculus. The experiment in a line: Anticonvulsant activity in ip dosed C57B/6 mouse assessed as protection against isoniazid-induced tonic seizure administered 30 mins before isoniazide challenge measured after 1 hrs. The following applies: C57B/6, ip. Format: ADME, organism-based.
The species entered for series [3] is Mus musculus. The series is described as follows: Protective index, ratio of TD50 for neurotoxicity in C57B/6 mouse to ED50 for anticonvulsant activity in C57B/6 mouse. Format: functional. In short, it runs like this:
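Protective index computed as TD50 (rotarod, 30 min after ip dosing in polyethylene glycol-400) divided by ED50 in the maximal electroshock test at 30 min, both values from dose-response plots analysed with the NINDS program.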

Series [4] relates to Mus musculus. The experiment in a line: Anticonvulsant activity in ip dosed C57B/6 mouse assessed as protection against 3-mercaptopropionic acid-induced tonic seizure administered 30 mins before 3-mercaptopropionic acid challenge measured after 1 hrs. In kind it is ADME, organism-based. The following applies: C57B/6, ip. In outline:
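Test compound given ip in polyethylene glycol-400; 30 min later 3-mercaptopropionic acid 40 mg/kg in saline injected sc. ED50 taken as the dose preventing tonic convulsions in 50% of treated mice.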

The test system of series [5] is Mus musculus. The series is described as follows: Anticonvulsant activity in ip dosed C57B/6 mouse assessed as protection against pentylenetetrazole-induced clonic seizure administered 30 mins before pentylenetetrazole challenge measured after 30 mins. Format: ADME, organism-based. The following applies: C57B/6, ip, 0.5 h. In short, it runs like this:
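Pentylenetetrazole 85 mg/kg sc, a dose set by dose-percent effect curve to give clonic seizures in 100% of mice, injected 30 min after ip compound in polyethylene glycol-400.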

Series [6] has as its system Mus musculus. The series is described as follows: Anticonvulsant activity in C57B/6 mouse assessed as protection against strychnine-induced tonic seizure at 300 mg/kg, ip administered 30 mins before strychnine challenge measured after 30 mins. The following applies: in vivo, 0.5 h. More on the design: dose 300 mg/kg, route intraperitoneal. In kind it is ADME, organism-based. In short, it runs like this: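 Mice given test compound ip in polyethylene glycol-400; 30 min later strychnine chlorhydrate in saline (1.2 mg/mL, 1 mL/kg) injected sc, a dose set by dose-percent effect curve to convulse 100% of animals. Mice held in individual cages and observed 30 min for convulsions.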

In series [7] the test system is Mus musculus. The experiment in a line: Anticonvulsant activity in ip dosed C57B/6 mouse assessed as protection against thiosemicarbazide-induced tonic seizure administered 30 mins before thiosemicarbazide challenge measured after 1 hrs. The following applies: C57B/6, ip. In kind it is ADME, organism-based.
Series [8] is described as follows: Neurotoxicity in ip dosed C57B/6 mouse after 30 mins by rotarod test. In kind it is toxicity, organism-based. Conditions: in vivo; call rule not given here. In short, it runs like this: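 Rotarod: 30 min after ip compound in polyethylene glycol-400, mice were placed on a 1-inch knurled plastic rod turning at 6 rpm for 1 min. Neurotoxicity was scored as failure to keep balance in each of three trials.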

On to `Clc1cccc(Cl)c1COc1cc2nncn2c2ccccc12`, for which the ED50 in the series on Mus musculus [1] is greater than 100 mg/kg.

Consider `Cc1ccc(COc2cc3nncn3c3ccccc23)cc1`, for which the ED50 with Mus musculus [1] is greater than 100 mg/kg.

As to `Clc1ccccc1COc1cc2nncn2c2ccccc12`, the ED50 in the series with Mus musculus [1] was greater than 100 mg/kg.

For `NC(=O)N1c2ccccc2C=Cc2ccccc21` [CARBAMAZEPINE], the 50% effective dose (ED50) turned out to be 22.8 mg/kg with Mus musculus [2]; 13.7 mg/kg with Mus musculus [4]; 11.8 mg/kg in the series on Mus musculus [1]; 11.4 mg/kg in the series on Mus musculus [5]; 19.7 mg/kg with Mus musculus [7]. Besides, the “Ratio TD50/ED50” value in the series listed under Mus musculus [3] was 6.4. In addition, the Activity entry in the series with Mus musculus [6] was “Not Active”. This compound had a TD50 at 0.5 h in series [8] of 76.1 mg/kg.

For `Brc1ccccc1COc1cc2nncn2c2ccccc12`, the ED50 in the series on Mus musculus [1] was greater than 100 mg/kg.

Take `CCCCOc1cc2nncn2c2ccccc12`: the “Ratio TD50/ED50” value in the series filed under Mus musculus [3] is 1.5. Also, the ED50 in the series with Mus musculus [1] is 36.7 mg/kg. Also, the TD50 at 0.5 h in series [8] was 54.8 mg/kg.

In the case of `CCOc1cc2nncn2c2ccccc12`, in the series listed under Mus musculus [3], the “Ratio TD50/ED50” value is reported as 1.4. The ED50 with Mus musculus [1] turned out to be 91.3 mg/kg. Further, in series [8], the TD50 at 0.5 h amounted to 131 mg/kg.

With `c1ccc(COc2ccc3c(c2)CCc2nncn2-3)cc1`, in the series listed under Mus musculus [3], the “Ratio TD50/ED50” value stood at 3.5.

As to `Clc1ccc(COc2cc3nncn3c3ccccc23)c(Cl)c1`, the 50% effective dose (ED50) in the series on Mus musculus [1] was greater than 100 mg/kg.

As to `Brc1ccc(COc2cc3nncn3c3ccccc23)cc1`, the ED50 with Mus musculus [1] was greater than 100 mg/kg.

As for `Fc1cccc(COc2cc3nncn3c3ccccc23)c1`, in the series with Mus musculus [1], the ED50 was greater than 100 mg/kg.

Take `CCCCCCOc1cc2nncn2c2ccccc12`: the “Ratio TD50/ED50” value in the series listed under Mus musculus [3] is recorded as 5.8. For the same compound, the ED50 in the series on Mus musculus [1] was determined as 19 mg/kg. The compound also gave a TD50 at 0.5 h in series [8] of 110 mg/kg.

Turning to `COc1cc2nncn2c2ccccc12`, the “Ratio TD50/ED50” value in the series filed under Mus musculus [3] stood at 1.1. Moreover, in the series with Mus musculus [1], the ED50 was 93 mg/kg. This compound yielded a TD50 at 0.5 h in series [8] of 102 mg/kg.

In the case of `Fc1ccc(COc2ccc3c(c2)CCc2nncn2-3)cc1`, the ED50 in the series on Mus musculus [1] turned out to be 11.1 mg/kg.

`Clc1ccc(COc2cc3nncn3c3ccccc23)cc1`: the ED50 with Mus musculus [1] was greater than 100 mg/kg.

`CCCOc1cc2nncn2c2ccccc12`: the “Ratio TD50/ED50” value in the series filed under Mus musculus [3] is on record as 1.4. Further, the ED50 in the series on Mus musculus [1] came to 65.7 mg/kg. This compound displayed a TD50 at 0.5 h in series [8] of 94.7 mg/kg.

Consider `Fc1ccccc1COc1cc2nncn2c2ccccc12`, for which the “Ratio TD50/ED50” value in the series filed under Mus musculus [3] is reported as 9. Moreover, in the series on Mus musculus [1], the ED50 turned out to be 25.4 mg/kg. The TD50 at 0.5 h in series [8] was found to be 228 mg/kg.

For `c1ccc(COc2cc3nncn3c3ccccc23)cc1`, the ED50 came to 38 mg/kg with Mus musculus [2]; 9.5 mg/kg in the series with Mus musculus [4]; 22.8 mg/kg in the series with Mus musculus [1]; 27.4 mg/kg with Mus musculus [5]; 19 mg/kg with Mus musculus [7]. The “Ratio TD50/ED50” value in the series listed under Mus musculus [3] is 12. Moreover, the Activity entry in the series on Mus musculus [6] is recorded as “Not Active”. In series [8], this compound showed a TD50 at 0.5 h of 274 mg/kg.

Take `Fc1ccc(COc2cc3nncn3c3ccccc23)cc1`: the ED50 with Mus musculus [1] is greater than 100 mg/kg.

Take `CCCCCCCOc1cc2nncn2c2ccccc12`: the “Ratio TD50/ED50” value in the series listed under Mus musculus [3] turned out to be 1.6. Besides, the ED50 with Mus musculus [1] was determined as 68.2 mg/kg. In series [8], this compound returned a TD50 at 0.5 h of 110 mg/kg.

Turning to `CCCCCCCCOc1cc2nncn2c2ccccc12`, the ED50 in the series with Mus musculus [1] was greater than 100 mg/kg.

On to `CCCCCOc1cc2nncn2c2ccccc12`, for which the “Ratio TD50/ED50” value in the series filed under Mus musculus [3] amounted to 2.6. Further, the ED50 with Mus musculus [1] is 24.5 mg/kg. For the same compound, in series [8], the TD50 at 0.5 h is 63.4 mg/kg.

The record behind these values is ChEMBL document CHEMBL1138568, “Design and synthesis of 5-alkoxy-[1,2,4]triazolo[4,3-a]quinoline derivatives with anticonvulsant activity” (Eur J Med Chem, 2009).
